Assay [1] has as its system Rattus norvegicus. Briefly: % decrease in mean arterial pressure in conscious renal hypertensive rats at a dose of 3 mg/Kg, administered perorally at MAP 190 mm Hg. In kind it is functional, Artery. The essentials: (§1)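 Conscious two-kidney, one-clip Goldblatt renal hypertensive rats (N = 3) were dosed orally at 3 or 30 mg/kg. Predose mean arterial pressure was about 190 mmHg. The read-out is % decrease in mean arterial pressure. N marks no significant lowering of arterial pressure at that dose.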

The subject of assay [2] is Angiotensin-converting enzyme (Cavia porcellus). Nature of the assay: In vitro inhibitory activity against Angiotensin I converting enzyme from unpurified guinea pig serum; No significant activity.
The subject of assay [3] is Rattus norvegicus. Nature of the assay: % Decrease in mean arterial pressure in conscious renal hypertensive rats at a dose of 30 mg/Kg, administered perorally at MAP 190 mmHg. Format: functional, Artery. The procedure, abridged:
as §1

The test system of assay [4] is Rattus norvegicus. Briefly: % decrease in mean arterial pressure in conscious renal hypertensive rats at a dose of 3 mg/Kg, administered perorally at MAP 190 mm Hg; N means no significant lowering of arterial pressure. In kind it is functional, organism-based. The conditions noted are these: Artery. The essentials:
as §1

The test system of assay [5] is Rattus norvegicus. Nature of the assay: % Decrease in mean arterial pressure in conscious renal hypertensive rats at a dose of 3 mg/Kg, administered perorally at MAP 190 mm Hg; N means no significant lowering of arterial pressure. In kind it is functional, organism-based. The note with it: Artery. The procedure, abridged:
as §1

For assay [6], the system named is Rattus norvegicus. Briefly: % decrease in mean arterial pressure in conscious renal hypertensive rats at a dose of 3 mg/Kg, administered perorally at MAP 190 mmHg. In kind it is functional, Artery. The procedure, abridged:
as §1

The subject of assay [7] is Rattus norvegicus. Nature of the assay: % decrease in mean arterial pressure in conscious renal hypertensive rats at a dose of 30 mg/Kg, administered perorally at MAP 190 mmHg. In kind it is functional, Artery. The essentials:
as §1

In assay [8] the test system is Rattus norvegicus. Briefly: % Decrease in mean arterial pressure in conscious renal hypertensive rats at a dose of 3 mg/Kg, administered perorally at MAP 190 mmHg. In kind it is functional, Artery. The procedure, abridged: as §1

Consider 13 compounds from ChEMBL document CHEMBL1123106, “Synthesis and biological activity of modified peptide inhibitors of angiotensin-converting enzyme” (J Med Chem, 1985).

In the case of `C[C@H](CS)C(=O)N1CCC[C@H]1C(=O)O` [CAPTOPRIL], the “Decrease in mean arterial pressure” value in assay [1] was determined as 49%.

`CC(C(=O)N1CCC[C@H]1C(=O)O)S(=O)(=O)C(CCc1ccccc1)C(=O)O` (stereo partly drawn): in assay [2], the IC50 result was “No significant activity”.

For `CCOC(=O)C(CCc1ccccc1)OC(C)C(=O)N1CCCC1C(=O)O` (stereo not drawn), the “Decrease in mean arterial pressure” value was 3% in assay [3] and “No significant activity” in assay [4]. For `CCOC(=O)[C@H](CCc1ccccc1)N[C@@H](C)C(=O)N1CCC[C@H]1C(=O)O`, the “Decrease in mean arterial pressure” value in assay [1] is recorded as 55%. `CC(SC(CCc1ccccc1)C(=O)O)C(=O)NC1(C(=O)O)CCC(c2ccccc2)CC1` (stereo not drawn): in assay [2], the IC50 entry is recorded as “No significant activity”.

As for `CCOC(=O)C(CCc1ccccc1)[S+]([O-])C(C)C(=O)N1C2CCCCC2C[C@H]1C(=O)O` (stereo partly drawn), the “Decrease in mean arterial pressure” value in assay [5] was “No significant activity”; in assay [3], 10%. In the case of `CCOC(=O)[C@H](CCc1ccccc1)N[C@@H](C)C(=O)N1C2CCCCC2C[C@H]1C(=O)O` (stereo partly drawn), the “Decrease in mean arterial pressure” value in assay [1] stood at 46%. Turning to `CCOC(=O)C(CCc1ccccc1)OC(C)C(=O)N1Cc2ccccc2CC1C(=O)O` (stereo not drawn), the entries for the “Decrease in mean arterial pressure” value in assay [6] and in assay [7] were 8% and 18%, respectively. Regarding `CC(SC(CCc1ccccc1)C(=O)O)C(=O)NC1(C(=O)O)CCCC1` (stereo not drawn), in assay [2], the IC50 entry is reported as “No significant activity”. Consider `CCOC(=O)C(CCc1ccccc1)S(=O)(=O)C(C)C(=O)N1CCC[C@H]1C(=O)O` (stereo partly drawn), for which the IC50 entry in assay [2] is recorded as “No significant activity”.

As to `CC(OC(CCc1ccccc1)C(=O)O)C(=O)N1CCCC1C(=O)O` (stereo not drawn), the “Decrease in mean arterial pressure” value was “No significant activity” in assay [4] and 9% in assay [7].

Regarding `CCOC(=O)[C@H](CCc1ccccc1)N[C@@H](C)C(=O)N1Cc2ccccc2C[C@H]1C(=O)O`, the “Decrease in mean arterial pressure” value in assay [8] is reported as 54%. `CCOC(=O)C(CCc1ccccc1)OC(C)C(=O)N1C(C(=O)O)CC2CCCCC21` (stereo not drawn): the “Decrease in mean arterial pressure” value was “No significant activity” in assay [4] and 12% in assay [7].
